According to ChEMBL document CHEMBL5653630, “Activation of the p53-MDM4 regulatory axis defines the anti-tumour response to PRMT5 inhibition through its role in regulating cellular splicing” (Sci Rep, 2018):
Calls of active or inactive are those of the source. No cut-off for these calls is given here.

Assays:
Z-138 [1] = assay: Induction of cell cycle arrest in human Z138 cells assessed as accumulation of cells at G1 phase cells incubated for 1 to 10 days by propidium iodide staining based flow cytometric analysis; assay type: functional; conditions: dose <= 1000.0 nM, time 1-10 day
JVM-2 = assay: Induction of apoptosis in human JVM-2 cells assessed as early apoptotic cells incubated for 6 days by annexin-V/FITC propidium iodide staining based flow cytometry analysis; assay type: functional, cell-based; conditions: dose <= 5000.0 nM, time 6.0 day
Z-138 [2] = assay: In vivo inhibition of PRMT5 in human Z138 cells xenografted in mouse assessed as increase in PHLDA3 expression at 100 mg/kg, po BID measured for 7 days; assay type: functional, organism-based; conditions: time 7.0 day
[3] = Antiproliferative activity against human Ri-1 cells assessed as cell growth inhibition incubated for 6 days by celltiter-glo assay; assay type: functional; conditions: Ri-1, 144 h, time 6 day
Method in brief: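 Cells seeded in 384-well plates at an optimized density and held 24 h. CellTiter-Glo luminescence read at Day 0 and Day 6. Four-parameter fit. gIC50 = midpoint of the growth window between DMSO and T0. Curves required ≥1.5 population doublings.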

EB-3 = assay: Antiproliferative activity against human EB-3 cells assessed as cell growth inhibition incubated for 10 days; assay type: functional; conditions: EB-3, 240 h, time 10 day
Method in brief: (§1)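 Outsourced panel run in 384-well plates. Cells were grown in RPMI-1640/10% FBS or a special medium at 37°C, 5% CO2. Compound was added 24 h after seeding as a 10-point, 3.16-fold series in 0.1% DMSO. Medium was refreshed and cells re-dosed at 168 h, with a time-zero plate kept. At 240 h cells were fixed, nuclei stained and imaged. gIC50 is growth midway between untreated and time zero, from a 4-parameter fit.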

HeLa = assay: Antiproliferative activity against human HeLa cells assessed as cell growth inhibition incubated for 10 days; assay type: functional; conditions: 240 h, time 10 day; method in brief: as §1
[4] = Antiproliferative activity against human RKOAS451 cells assessed as cell growth inhibition incubated for 10 days; assay type: functional; conditions: RKOAS451, 240 h, time 10 day
SW-620 = assay: Antiproliferative activity against human SW620 cells assessed as cell growth inhibition incubated for 10 days; assay type: functional; conditions: SW-620, 240 h, time 10 day
NCI-H508 = assay: Antiproliferative activity against human NCI-H508 cells assessed as cell growth inhibition incubated for 10 days; assay type: functional; conditions: NCI-H508, 240 h, time 10 day
HCT-8 = assay: Antiproliferative activity against human HCT-8 cells assessed as cell growth inhibition incubated for 10 days; assay type: functional; conditions: HCT-8, 240 h, time 10 day; method in brief: as §1
OE33 = assay: Antiproliferative activity against human OE33 cells assessed as cell growth inhibition incubated for 10 days; assay type: functional; conditions: OE33, 240 h, time 10 day
SNU1 = assay: Antiproliferative activity against human SNU1 cells assessed as cell growth inhibition incubated for 10 days; assay type: functional; conditions: SNU1, 240 h, time 10 day
DK-MG = assay: Antiproliferative activity against human DK-MG cells assessed as cell growth inhibition incubated for 10 days; assay type: functional; conditions: 240 h, time 10 day; method in brief: as §1
H4 = assay: Antiproliferative activity against human H4 cells assessed as cell growth inhibition incubated for 10 days; assay type: functional; conditions: H4, 240 h, time 10 day; method in brief: as §1
RPMI-6666 = assay: Antiproliferative activity against human RPMI-6666 cells assessed as cell growth inhibition incubated for 10 days; assay type: functional; conditions: RPMI-6666, 240 h, time 10 day
[5] = Antiproliferative activity against human HUH-6-clone5 cells assessed as cell growth inhibition incubated for 10 days; assay type: functional; conditions: HUH-6-clone5, 240 h, time 10 day; method in brief: as §1
HLE = assay: Antiproliferative activity against human HLE cells assessed as cell growth inhibition incubated for 10 days; assay type: functional; conditions: 240 h, time 10 day; method in brief: as §1
Daoy = assay: Antiproliferative activity against human Daoy cells assessed as cell growth inhibition incubated for 10 days; assay type: functional; conditions: 240 h, time 10 day; method in brief: as §1
SK-MEL-28 = assay: Antiproliferative activity against human SK-MEL-28 cells assessed as cell growth inhibition incubated for 10 days; assay type: functional; conditions: SK-MEL-28, 240 h, time 10 day
Malme-3M = assay: Antiproliferative activity against human Malme-3M cells assessed as cell growth inhibition incubated for 10 days; assay type: functional; conditions: 240 h, time 10 day
U-266 = assay: Antiproliferative activity against human U266B1 cells assessed as cell growth inhibition incubated for 10 days; assay type: functional; conditions: U-266, 240 h, time 10 day
ChaGo-K-1 = assay: Antiproliferative activity against human ChaGo-K-1 cells assessed as cell growth inhibition incubated for 10 days; assay type: functional; conditions: ChaGo-K-1, 240 h, time 10 day; method in brief: as §1
NCI-H292 = assay: Antiproliferative activity against human NCI-H292 cells assessed as cell growth inhibition incubated for 10 days; assay type: functional; conditions: NCI-H292, 240 h, time 10 day
SK-MES-1 = assay: Antiproliferative activity against human SK-MES-1 cells assessed as cell growth inhibition incubated for 10 days; assay type: functional; conditions: SK-MES-1, 240 h, time 10 day
ES-2 = assay: Antiproliferative activity against human ES2 cells assessed as cell growth inhibition incubated for 10 days; assay type: functional; conditions: ES-2, 240 h, time 10 day; method in brief: as §1
MIA PaCa-2 = assay: Antiproliferative activity against human MIA PaCa-2 cells assessed as cell growth inhibition incubated for 10 days; assay type: functional; conditions: MIA PaCa-2, 240 h, time 10 day
SK-LMS-1 = assay: Antiproliferative activity against human SK-LMS-1 cells assessed as cell growth inhibition incubated for 10 days; assay type: functional; conditions: SK-LMS-1, 240 h, time 10 day
A673 = assay: Antiproliferative activity against human A673 cells assessed as cell growth inhibition incubated for 10 days; assay type: functional; conditions: A673, 240 h, time 10 day
Method in brief: (§2)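 Cells kept in RPMI-1640 with 10% FBS, 2 mM L-alanyl-L-glutamine and 1 mM Na pyruvate (or a special medium) at 37°C, 5% CO2. Compound added 24 h after seeding, 10 concentrations in 3.16-fold dilution, 0.1% DMSO final. Medium replaced and cells re-dosed at 168 h; 240 h incubation. Nuclei fixed, dye-stained and imaged. gIC50 = growth midway between untreated and time-zero cell counts, from a 4-parameter fit.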

A-431 = assay: Antiproliferative activity against human A-431 cells assessed as cell growth inhibition incubated for 10 days; assay type: functional; conditions: A-431, 240 h, time 10 day; method in brief: as §2
[6] = molecular target: Protein arginine N-methyltransferase 5 (Homo sapiens) (UniProt O14744); assay: Inhibition of PRMT5 in human Z138 cells assessed as effect on FUBP1 level by measuring fold change by LC-MS/MS analysis relative to control; assay type: cell-based
[7] = molecular target: Protein arginine N-methyltransferase 5 (Homo sapiens) (UniProt O14744); assay: Inhibition of PRMT5 in human Z138 cells assessed as short MDM4 splicing at 200 to 1000 nM incubated for 3 days by RT-PCR analysis; assay type: cell-based; conditions: dose 200-1000 nM, time 3.0 day
Z-138 [8] = assay: Induction of cell cycle arrest in human Z138 cells expressing full length MDM4 assessed as accumulation of cells at G1 phase at 500 nM incubated for 4 days; assay type: functional, cell-based; conditions: time 4.0 day
Z-138 [9] = assay: Induction of cell cycle arrest in p53 knockout human Z138 cells assessed as accumulation of cells at G1 phase at 50 to 500 nM incubated for 4 days; assay type: functional, cell-based; conditions: dose 50-500 nM, time 4.0 day
RCK8 = assay: Antiproliferative activity against human RCK8 cells assessed as reduction in cell viability; assay type: functional, cell-based

Sequence of Protein arginine N-methyltransferase 5 (Homo sapiens) (O14744 whole entry): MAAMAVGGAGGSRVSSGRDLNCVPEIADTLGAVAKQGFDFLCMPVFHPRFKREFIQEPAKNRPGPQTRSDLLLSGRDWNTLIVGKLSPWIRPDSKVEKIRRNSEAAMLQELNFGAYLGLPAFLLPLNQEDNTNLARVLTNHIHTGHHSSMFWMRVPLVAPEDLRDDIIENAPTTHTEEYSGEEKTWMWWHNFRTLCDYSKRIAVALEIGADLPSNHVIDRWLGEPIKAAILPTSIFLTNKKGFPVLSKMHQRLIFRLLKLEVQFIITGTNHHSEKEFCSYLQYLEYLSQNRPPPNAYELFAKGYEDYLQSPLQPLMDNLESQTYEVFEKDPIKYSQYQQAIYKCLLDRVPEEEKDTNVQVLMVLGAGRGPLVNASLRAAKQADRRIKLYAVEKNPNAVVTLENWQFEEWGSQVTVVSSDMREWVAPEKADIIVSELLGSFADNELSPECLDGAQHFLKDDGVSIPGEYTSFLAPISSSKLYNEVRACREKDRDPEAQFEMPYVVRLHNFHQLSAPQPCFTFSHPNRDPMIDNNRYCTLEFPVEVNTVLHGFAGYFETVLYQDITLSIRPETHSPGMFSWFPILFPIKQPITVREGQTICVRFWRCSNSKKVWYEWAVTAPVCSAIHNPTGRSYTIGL

CC(=O)N1CCC(Nc2cc(C(=O)NC[C@H](O)CN3CCc4ccccc4C3)ncn2)CC1 [PEMRAMETOSTAT]
Activity (Z-138 [1]): Dose-Dependent Effect | Activity (JVM-2): Dose-Dependent Effect | inhibition (Z-138 [2]): Active

O=C(NC[C@H](O)CN1CCc2ccccc2C1)c1ccnc(NC2CCC2)c1
GI50 [3]: 68 nM | GI50 (EB-3): 299 nM | GI50 (HeLa): 230 nM | GI50 [4]: 113 nM | GI50 (SW-620): 5640 nM | GI50 (NCI-H508): 307 nM | GI50 (HCT-8): 430 nM | GI50 (OE33): 231 nM | GI50 (SNU1): 1040 nM | GI50 (DK-MG): 89.5 nM | GI50 (H4): 151 nM | GI50 (RPMI-6666): 748 nM | GI50 [5]: 361 nM | GI50 (HLE): 174 nM | GI50 (Daoy): 270 nM | GI50 (SK-MEL-28): 239 nM | GI50 (Malme-3M): 265 nM | GI50 (U-266): 78.5 nM | GI50 (ChaGo-K-1): 1190 nM | GI50 (NCI-H292): 166 nM | GI50 (SK-MES-1): 807 nM | GI50 (ES-2): 106 nM | GI50 (MIA PaCa-2): 158 nM | GI50 (SK-LMS-1): 113 nM | GI50 (A673): 119 nM | GI50 (A-431): 549 nM | fold change (FC) [6]: -6.6 | inhibition [7]: Active | Activity (Z-138 [8]): Active | Activity (Z-138 [9]): Active | Activity (RCK8): Active
